# Results reported in article PMC5035790 (Annals of Oncology, 2016).
# Marks after values point to notes of the source that are not given here.
# Test system: patients with advanced solid tumors or non-Hodgkin's lymphoma
# Test: Phase I dose-escalation study: safety, tolerability, MTD, adverse events
# Assay type: in vivo, human
# Outline: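 Adults with advanced solid tumours (plus NHL and type 2 diabetic expansion cohorts) received a 1-h IV infusion on days 1, 8 and 15 of 28-day cycles over 0.1–1.2 mg/kg. Accelerated titration escalated the dose by 100% per cohort. MTD was the highest dose given to six patients with ≤1 DLT. Fasting was 8 h pre- and 3 h post-start on cycle 1 day 1. AEs were assessed at planned times each cycle and at follow-up.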
# [1] = diabetic expansion, 0.4 mg/kg, n=6
# [2] = solid tumors expansion, 0.8 mg/kg, n=25
structure (smiles),measurement,setting,value
"COc1c(OCCCN2CCOCC2)ccc2c1N=C(NC(=O)c1cnc(N)nc1)N1CCN=C21 [copanlisib, Copanlisib]","Drug-related hyperglycemia, grade 3","cohort 4, 0.8 mg/kg, n=7",4 (57) n (%)
same,"Drug-related hypertension, all grades","cohort 4, 0.8 mg/kg, n=7",1 (14) n (%)
same,"Drug-related hypertension, grade 3","cohort 4, 0.8 mg/kg, n=7",0 n (%)
same,"Drug-related nausea, all grades","cohort 4, 0.8 mg/kg, n=7",1 (14) n (%)
same,"Drug-related nausea, grade 3","cohort 4, 0.8 mg/kg, n=7",0 n (%)
same,"Drug-related oral cavity mucositis, all grades","cohort 4, 0.8 mg/kg, n=7",0 n (%)
same,"Drug-related oral cavity mucositis, grade 3","cohort 4, 0.8 mg/kg, n=7",0 n (%)
same,"Drug-related rash/desquamation, all grades","cohort 4, 0.8 mg/kg, n=7",0 n (%)
same,"Drug-related rash/desquamation, grade 3","cohort 4, 0.8 mg/kg, n=7",0 n (%)
same,"Drug-related vomiting, all grades","cohort 4, 0.8 mg/kg, n=7",1 (14) n (%)
same,"Drug-related vomiting, grade 3","cohort 4, 0.8 mg/kg, n=7",0 n (%)
same,Any drug-related AE,"cohort 5, 1.2 mg/kg, n=3",3 (100) n (%)
same,Drug-related AEs of grade 3,"cohort 5, 1.2 mg/kg, n=3",2 (67) n (%)
same,Drug-related AEs of grade 4,"cohort 5, 1.2 mg/kg, n=3",1 (33) n (%)
same,"Drug-related diarrhea, all grades","cohort 5, 1.2 mg/kg, n=3",0 n (%)
same,"Drug-related diarrhea, grade 3","cohort 5, 1.2 mg/kg, n=3",0 n (%)
same,"Drug-related fatigue, all grades","cohort 5, 1.2 mg/kg, n=3",0 n (%)
same,"Drug-related fatigue, grade 3","cohort 5, 1.2 mg/kg, n=3",0 n (%)
same,"Drug-related hyperglycemia, all grades","cohort 5, 1.2 mg/kg, n=3",3 (100) n (%)
same,"Drug-related hyperglycemia, grade 3","cohort 5, 1.2 mg/kg, n=3",1 (33) n (%)
same,"Drug-related hypertension, all grades","cohort 5, 1.2 mg/kg, n=3",0 n (%)
same,"Drug-related hypertension, grade 3","cohort 5, 1.2 mg/kg, n=3",0 n (%)
same,"Drug-related nausea, all grades","cohort 5, 1.2 mg/kg, n=3",1 (33) n (%)
same,"Drug-related nausea, grade 3","cohort 5, 1.2 mg/kg, n=3",0 n (%)
same,"Drug-related oral cavity mucositis, all grades","cohort 5, 1.2 mg/kg, n=3",0 n (%)
same,"Drug-related oral cavity mucositis, grade 3","cohort 5, 1.2 mg/kg, n=3",0 n (%)
same,"Drug-related rash/desquamation, all grades","cohort 5, 1.2 mg/kg, n=3",0 n (%)
same,"Drug-related rash/desquamation, grade 3","cohort 5, 1.2 mg/kg, n=3",0 n (%)
same,"Drug-related vomiting, all grades","cohort 5, 1.2 mg/kg, n=3",1 (33) n (%)
same,"Drug-related vomiting, grade 3","cohort 5, 1.2 mg/kg, n=3",0 n (%)
same,Any drug-related AE,[1],5 (83) n (%)
same,Drug-related AEs of grade 3,[1],3 (50) n (%)
same,Drug-related AEs of grade 4,[1],0 n (%)
same,"Drug-related diarrhea, all grades",[1],1 (17) n (%)
same,"Drug-related diarrhea, grade 3",[1],0 n (%)
same,"Drug-related fatigue, all grades",[1],0 n (%)
same,"Drug-related fatigue, grade 3",[1],0 n (%)
same,"Drug-related hyperglycemia, all grades",[1],1 (17) n (%)
same,"Drug-related hyperglycemia, grade 3",[1],1 (17) n (%)
same,"Drug-related hypertension, all grades",[1],2 (33) n (%)
same,"Drug-related hypertension, grade 3",[1],2 (33) n (%)
same,"Drug-related nausea, all grades",[1],2 (33) n (%)
same,"Drug-related nausea, grade 3",[1],0 n (%)
same,"Drug-related oral cavity mucositis, all grades",[1],0 n (%)
same,"Drug-related oral cavity mucositis, grade 3",[1],0 n (%)
same,"Drug-related rash/desquamation, all grades",[1],1 (17) n (%)
same,"Drug-related rash/desquamation, grade 3",[1],1 (17) n (%)
same,"Drug-related vomiting, all grades",[1],0 n (%)
same,"Drug-related vomiting, grade 3",[1],0 n (%)
same,diabetic ketoacidosis,during the study,no patients
same,patients with elevated aminotransferase grade ≥3,laboratory finding,five
same,patients who discontinued because of AEs,n=57,Four
same,"hyperglycemia grade 4, regardless of causality","n=57, text",2%
same,serious drug-related AEs,six of 57 patients,11%
same,Any drug-related AE,[2],20 (80) n (%)
same,Drug-related AEs of grade 3,[2],12 (48) n (%)
same,Drug-related AEs of grade 4,[2],0 n (%)
same,"Drug-related diarrhea, all grades",[2],2 (8) n (%)
same,"Drug-related diarrhea, grade 3",[2],0 n (%)
same,"Drug-related fatigue, all grades",[2],2 (8) n (%)
same,"Drug-related fatigue, grade 3",[2],0 n (%)
same,"Drug-related hyperglycemia, all grades",[2],15 (60) n (%)
same,"Drug-related hyperglycemia, grade 3",[2],8 (32) n (%)
same,"Drug-related hypertension, all grades",[2],5 (20) n (%)
same,"Drug-related hypertension, grade 3",[2],2 (8) n (%)
same,"Drug-related nausea, all grades",[2],7 (28) n (%)
same,"Drug-related nausea, grade 3",[2],0 n (%)
same,"Drug-related oral cavity mucositis, all grades",[2],2 (8) n (%)
same,"Drug-related oral cavity mucositis, grade 3",[2],0 n (%)
same,"Drug-related rash/desquamation, all grades",[2],6 (24) n (%)
same,"Drug-related rash/desquamation, grade 3",[2],2 (8) n (%)
same,"Drug-related vomiting, all grades",[2],3 (12) n (%)
same,"Drug-related vomiting, grade 3",[2],0 n (%)
same,Any drug-related AE,"total, n=57",49 (86) n (%)
same,Drug-related AEs of grade 3,"total, n=57",29 (51) n (%)
same,Drug-related AEs of grade 4,"total, n=57",2 (4)^b n (%)
same,"Drug-related diarrhea, all grades","total, n=57",9 (16) n (%)
same,"Drug-related diarrhea, grade 3","total, n=57",1 (2) n (%)
same,"Drug-related fatigue, all grades","total, n=57",6 (11) n (%)
same,"Drug-related fatigue, grade 3","total, n=57",0 n (%)
same,"Drug-related hyperglycemia, all grades","total, n=57",36 (63) n (%)
same,"Drug-related hyperglycemia, grade 3","total, n=57",17 (30) n (%)
same,"Drug-related hypertension, all grades","total, n=57",12 (21) n (%)
same,"Drug-related hypertension, grade 3","total, n=57",8 (14) n (%)
same,"Drug-related nausea, all grades","total, n=57",21 (37) n (%)
same,"Drug-related nausea, grade 3","total, n=57",0 n (%)
same,"Drug-related oral cavity mucositis, all grades","total, n=57",6 (11) n (%)
same,"Drug-related oral cavity mucositis, grade 3","total, n=57",0 n (%)
same,"Drug-related rash/desquamation, all grades","total, n=57",9 (16) n (%)
same,"Drug-related rash/desquamation, grade 3","total, n=57",4 (7) n (%)
same,"Drug-related vomiting, all grades","total, n=57",7 (12) n (%)
same,"Drug-related vomiting, grade 3","total, n=57",0 n (%)
same,patients with drug-related grade 4 AEs,"two patients, three events",4%
